# Data published in ChEMBL document CHEMBL5058577, “EUbOPEN Chemogenomics Library 2 (Multiplex)” (2022).
# Test system: HEK-293T
# Experiment: Multiplex assay against HEK293T
# Type: toxicity, cell-based
# Conditions: human
# In short: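 Per cents of healthy-nucleus cells form the tubulin, mitochondrial-mass and membrane-permeability phenotype values. Live cells were stained at seeding with Hoechst33342, BioTracker Green Microtubule Cytoskeleton Dye, MitoTracker Red and Annexin V Alexa Fluor 680. After compound addition they were imaged on a CQ1 microscope at 37°C and 5% CO2, and CellPathfinder machine-learning gating split them into Hoechst high-intensity objects or normal cells, normal cells into healthy, pyknosed or fragmented nuclei, and pyknosed cells into mitotic or apoptotic.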
# [1] = 12 h, 1 µM, compound concentration 1 uM, replicate 1
# [2] = 12 h, 1 µM, compound concentration 1 uM, replicate 2
# [3] = 12 h, 10 µM, compound concentration 10 uM, replicate 1
# [4] = 12 h, 10 µM, compound concentration 10 uM, replicate 2
# [5] = 24 h, 1 µM, compound concentration 1 uM, replicate 1
# [6] = 24 h, 1 µM, compound concentration 1 uM, replicate 2
# [7] = 24 h, 10 µM, compound concentration 10 uM, replicate 1
# [8] = 24 h, 10 µM, compound concentration 10 uM, replicate 2
# [9] = 48 h, 1 µM, compound concentration 1 uM, replicate 1
# [10] = 48 h, 1 µM, compound concentration 1 uM, replicate 2
# [11] = 48 h, 10 µM, compound concentration 10 uM, replicate 1
# [12] = 48 h, 10 µM, compound concentration 10 uM, replicate 2
smiles,measurement,setting,value
CCn1c(-c2nc3cc(C(=O)N4CCCC(N)C4)ccc3n2C)cc2ccccc21.Cl (configuration not stated),Population Apoptotic (%),[1],54%
same,Population Fragmented Nuclei (%),[1],9%
same,Population Healthy Nuclei (%),[1],77%
same,Population Hoechst High Intensity Objects (%),[1],7%
same,Population Membrane Permeable-Phenotype (%),[1],0%
same,Population Mitochondria Different-Phenotype (%),[1],52%
same,Population Mitotic Cells (%),[1],45%
same,Population Normal (%),[1],92%
same,Population Pyknosed Nuclei (%),[1],13%
same,Population Tubulin-Different-Phenotype (%),[1],33%
same,Total Cell Count,[1],351
same,Population Apoptotic (%),[2],47%
same,Population Fragmented Nuclei (%),[2],5%
same,Population Healthy Nuclei (%),[2],81%
same,Population Hoechst High Intensity Objects (%),[2],6%
same,Population Mitochondria Different-Phenotype (%),[2],69%
same,Population Mitotic Cells (%),[2],52%
same,Population Normal (%),[2],93%
same,Population Tubulin-Different-Phenotype (%),[2],20%
same,Total Cell Count,[2],312
same,Population Apoptotic (%),[3],53%
same,Population Fragmented Nuclei (%),[3],8%
same,Population Healthy Nuclei (%),[3],74%
same,Population Hoechst High Intensity Objects (%),[3],11%
same,Population Membrane Permeable-Phenotype (%),[3],0%
same,Population Mitochondria Different-Phenotype (%),[3],85%
same,Population Mitotic Cells (%),[3],46%
same,Population Normal (%),[3],88%
same,Population Pyknosed Nuclei (%),[3],17%
same,Population Tubulin-Different-Phenotype (%),[3],75%
same,Total Cell Count,[3],406
same,Population Fragmented Nuclei (%),[4],6%
same,Population Healthy Nuclei (%),[4],78%
same,Population Hoechst High Intensity Objects (%),[4],8%
same,Population Normal (%),[4],91%
same,Population Pyknosed Nuclei (%),[4],15%
same,Population Tubulin-Different-Phenotype (%),[4],64%
same,Total Cell Count,[4],398
same,Population Apoptotic (%),[5],35%
same,Population Fragmented Nuclei (%),[5],9%
same,Population Healthy Nuclei (%),[5],80%
same,Population Hoechst High Intensity Objects (%),[5],6%
same,Population Membrane Permeable-Phenotype (%),[5],0%
same,Population Mitochondria Different-Phenotype (%),[5],37%
same,Population Mitotic Cells (%),[5],64%
same,Population Normal (%),[5],93%
same,Population Pyknosed Nuclei (%),[5],10%
same,Population Tubulin-Different-Phenotype (%),[5],22%
same,Total Cell Count,[5],459
same,Population Apoptotic (%),[6],39%
same,Population Healthy Nuclei (%),[6],79%
same,Population Hoechst High Intensity Objects (%),[6],4%
same,Population Mitochondria Different-Phenotype (%),[6],49%
same,Population Mitotic Cells (%),[6],60%
same,Population Normal (%),[6],95%
same,Population Pyknosed Nuclei (%),[6],11%
same,Population Tubulin-Different-Phenotype (%),[6],14%
same,Total Cell Count,[6],383
same,Population Apoptotic (%),[7],51%
same,Population Fragmented Nuclei (%),[7],11%
same,Population Healthy Nuclei (%),[7],70%
same,Population Hoechst High Intensity Objects (%),[7],12%
same,Population Membrane Permeable-Phenotype (%),[7],1%
same,Population Mitochondria Different-Phenotype (%),[7],72%
same,Population Mitotic Cells (%),[7],48%
same,Population Normal (%),[7],87%
same,Population Pyknosed Nuclei (%),[7],18%
same,Population Tubulin-Different-Phenotype (%),[7],64%
same,Total Cell Count,[7],449
same,Population Apoptotic (%),[8],40%
same,Population Fragmented Nuclei (%),[8],8%
same,Population Healthy Nuclei (%),[8],78%
same,Population Hoechst High Intensity Objects (%),[8],9%
same,Population Membrane Permeable-Phenotype (%),[8],0%
same,Population Mitochondria Different-Phenotype (%),[8],83%
same,Population Mitotic Cells (%),[8],59%
same,Population Normal (%),[8],90%
same,Population Pyknosed Nuclei (%),[8],13%
same,Population Tubulin-Different-Phenotype (%),[8],58%
same,Total Cell Count,[8],471
same,Population Apoptotic (%),[9],20%
same,Population Fragmented Nuclei (%),[9],12%
same,Population Healthy Nuclei (%),[9],79%
same,Population Hoechst High Intensity Objects (%),[9],5%
same,Population Membrane Permeable-Phenotype (%),[9],1%
same,Population Mitochondria Different-Phenotype (%),[9],28%
same,Population Mitotic Cells (%),[9],79%
same,Population Normal (%),[9],94%
same,Population Pyknosed Nuclei (%),[9],8%
same,Population Tubulin-Different-Phenotype (%),[9],17%
same,Total Cell Count,[9],771
same,Population Apoptotic (%),[10],14%
same,Population Fragmented Nuclei (%),[10],13%
same,Population Healthy Nuclei (%),[10],81%
same,Population Hoechst High Intensity Objects (%),[10],4%
same,Population Membrane Permeable-Phenotype (%),[10],0%
same,Population Mitochondria Different-Phenotype (%),[10],30%
same,Population Mitotic Cells (%),[10],85%
same,Population Normal (%),[10],95%
same,Population Pyknosed Nuclei (%),[10],5%
same,Population Tubulin-Different-Phenotype (%),[10],11%
same,Total Cell Count,[10],640
same,Population Apoptotic (%),[11],50%
same,Population Fragmented Nuclei (%),[11],14%
same,Population Healthy Nuclei (%),[11],73%
same,Population Hoechst High Intensity Objects (%),[11],15%
same,Population Membrane Permeable-Phenotype (%),[11],0%
same,Population Mitochondria Different-Phenotype (%),[11],65%
same,Population Mitotic Cells (%),[11],49%
same,Population Normal (%),[11],84%
same,Population Pyknosed Nuclei (%),[11],12%
same,Population Tubulin-Different-Phenotype (%),[11],63%
same,Total Cell Count,[11],605
same,Population Apoptotic (%),[12],52%
same,Population Fragmented Nuclei (%),[12],10%
same,Population Healthy Nuclei (%),[12],79%
same,Population Hoechst High Intensity Objects (%),[12],8%
same,Population Mitochondria Different-Phenotype (%),[12],71%
same,Population Mitotic Cells (%),[12],47%
same,Population Normal (%),[12],91%
same,Population Pyknosed Nuclei (%),[12],9%
same,Total Cell Count,[12],613
